Reference: article PMC4091967 (International Journal of Oncology, 2014)
Like-named read-outs stand apart in the source and are kept apart here.

Columns and labels:
[1] = system: PC-3 prostate cancer cells; experiment: Trypan blue exclusion cell viability assay; assay type: cell-based, human; details: for EC100: read-out: EC100 values in PC-3 cells, trypan blue exclusion, 72 h, mean ± SEM
Summary of the method: (§1)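 Seeding 24 h ahead was DU-145 at 6,000 cells/well in DMEM and PC-3 at 6,500 cells/well in RPMI-1640, both with 10% FBS and 1% penicillin/streptomycin. Compounds were added from DMSO stocks (0.2% final DMSO) for 72 h, in quadruplicate. Cells were trypsinized, washed in calcium-free PBS, resuspended in PBS and counted by automated trypan blue exclusion. EC50 came from ≥6 concentrations bracketing a preliminary estimate; 3 independent experiments.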

[2] = Trypan blue exclusion cell viability assay on normal cells, 72 h; assay type: cell-based, human; details: human, HIFF (human infant foreskin fibroblasts)
Summary of the method: (§2)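 HIFF fibroblasts (infant foreskin, donor-consented) were kept in DMEM with 10% FBS and 1% penicillin/streptomycin at 37°C and 5% CO2, seeded at 6,000 cells/well 24 h ahead. Cells were treated for 72 h at 50 μM or at single lower concentrations (0.2% final DMSO), in quadruplicate. Cells were trypsinized, washed in calcium-free PBS, resuspended in PBS, and viability was scored by automated trypan blue exclusion.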

[3] = system: DU-145 prostate cancer cells; experiment: Trypan blue exclusion cell viability assay; assay type: cell-based, human; details: for EC100: read-out: EC100 values in DU-145 cells, trypan blue exclusion, 72 h, mean ± SEM
Summary of the method: as §1

[4] = system: DU-145 prostate cancer cells; experiment: Alamar Blue cell viability assay; assay type: cell-based; details: Homo sapiens, DU-145, read-out: EC50 value in Alamar Blue
Summary of the method: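 DU-145 cells were grown in DMEM with 10% FBS and 1% penicillin/streptomycin at 37°C and 5% CO2, then seeded at 6,000 cells/well 24 h before treatment. Compounds were added from DMSO stocks to 0.2% final DMSO for 72 h, in quadruplicate. After PBS wash, wells got Alamar Blue for 6 h; fluorescence ex 530/em 590 nm. EC50 fitted from ≥6 concentrations.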

[5] = system: DU-145 prostate cancer cells; experiment: Crystal violet cell viability assay; assay type: cell-based, human; details: crystal violet staining, even at non-cytotoxic concentrations
Summary of the method: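 DU-145 cells were seeded at 6,000 cells/well in DMEM/10% FBS 24 h ahead and exposed to compound for 72 h (0.2% final DMSO), in quadruplicate. Cells were fixed in 4% formaldehyde at 4°C for 30 min, washed with MeOH:AcOH 3:1, then 80% MeOH, and stained with 0.1% crystal violet for 1 h at room temperature. Stain was dissolved in 10% AcOH; A570 read against untreated control.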

[6] = system: HIFF (human infant foreskin fibroblasts) normal cells; experiment: Trypan blue exclusion cell viability assay on normal cells, 72 h; assay type: cell-based; details: 50 μM flavonol, mean ± SEM
Summary of the method: as §2

[7] = system: B12 cells; details: 3 h incubation, ref 70 (Liu et al); cited from earlier work
[8] = Homo sapiens, PC-3, 72 h, read-out: EC50 values in PC-3 cells, trypan blue exclusion, 72 h, mean ± SEM
[9] = read-out: EC100 - EC50 values in PC-3 cells, difference between EC100 and EC50, mean ± SEM
[10] = Homo sapiens, DU-145, 72 h, read-out: EC50 values in DU-145 cells, trypan blue exclusion, 72 h, mean ± SEM
[11] = Homo sapiens, DU-145, read-out: EC100 - EC50 values in DU-145 cells, difference between EC100 and EC50, mean ± SEM
[12] = Homo sapiens, PC-3, read-out: EC100 - EC50 values in PC-3 cells, difference between EC100 and EC50, mean ± SEM
[13] = read-out: EC100 - EC50 values in DU-145 cells, difference between EC100 and EC50, mean ± SEM
[14] = read-out: EC50 values in DU-145 cells, trypan blue exclusion, 72 h, mean ± SEM

For O=c1c(O)c(-c2cccc(-c3ccccc3)c2)oc2cc(O)cc(O)c12 [8c, 2-[(1,1′-Biphenyl)-3-yl]-3,5,7-trihydroxy-4H-chromen-4-one], the EC50 [1, 8] was 6.35 ± 0.26 µM, the EC50 [1, 9] was 4.98 ± 1.54 µM and the viability at 72 h, 50 μM [2] was 34.6 ± 2.74%. It also gave an EC50 [3, 10] of 6.33 ± 0.58 µM and an EC50 [3, 11] of 11.7 ± 1.11 µM.
Molecule O=c1c(O)c(-c2ccccc2)oc2cc(O)cc(O)c12 [5f, Galangin, reference compound] has an EC50 [1, 8] of 17.1 ± 1.29 µM, an EC100 ([1]; Homo sapiens, PC-3, 72 h) of 43.9 ± 4.14 µM and an EC50 [1, 12] of 26.8 ± 5.31 µM. For the same molecule, the viability at 72 h, 50 μM [2] was 48 ± 1.38%, the EC50 [3, 10] was 25.9 ± 0.59 µM and the EC100 ([3]; Homo sapiens, DU-145, 72 h) was 46.4 ± 3.92 µM. It also gave an EC50 [3, 13] of 20.5 ± 0.46 µM.
In the case of COc1ccc(-c2oc3cc(O)cc(O)c3c(=O)c2O)cc1 [Kaempferide, reference compound], the EC50 [4] is reported as 30.1 µM, the EC50 [1, 8] is reported as 14.9 ± 0.78 µM and the EC100 ([1]; Homo sapiens, PC-3, 72 h) is reported as 34.2 ± 1.66 µM. For the same molecule, the EC50 [1, 12] was 19.3 ± 2.1 µM, the viability at 72 h, 50 μM [2] was 52.2 ± 1.17% and the EC50 [3, 10] was 19.8 µM. The EC100 ([3]; Homo sapiens, DU-145, 72 h) was 39.2 ± 0.87 µM, the EC50 [3, 14] was 19.8 ± 0.5 µM and the EC50 [3, 13] was 19.4 ± 2.02 µM. The “maximum achievable cell viability compared to the control” value [5] was less than 50%.
Cc1ccc(-c2oc3cc(O)cc(O)c3c(=O)c2O)cc1 [5e, 3,5,7-Trihydroxy-2-(p-tolyl)-4H-chromen-4-one] gave an EC50 [1, 8] of 9.89 ± 1.24 µM, an EC50 [1, 12] of 10.5 ± 3.29 µM and a viability at 72 h, 50 μM [2] of 37.5 ± 2.27%. The EC50 [3, 10] was 14.3 ± 0.53 µM and the EC50 [3, 13] was 9.45 ± 1.89 µM.
For O=c1c(O)c(-c2ccc(O)c(O)c2)oc2cc(O)cc(O)c12 [Quercetin, reference compound], the EC50 [4] was 55.1 µM, the EC50 [1, 8] was 32.9 µM and the EC100 ([1]; Homo sapiens, PC-3, 72 h) was 77.1 ± 3.4 µM. It also gave an EC50 ([1]; read-out: EC50 values in PC-3 cells, trypan blue exclusion, 72 h, mean ± SEM) of 32.9 ± 4.1 µM, an EC50 [1, 9] of 44.3 ± 4.29 µM and a viability at 72 h, 50 μM [2] of 84.5 ± 2.21%. The “% Viability of HIFF (50 μM)” value [6] was “least inhibitory”, the EC50 [3, 10] was 39.1 µM and the EC100 ([3]; Homo sapiens, DU-145, 72 h) was 85.4 ± 6.11 µM. It also gave an EC50 [3, 14] of 39.1 ± 2.87 µM and an EC50 [3, 13] of 46.3 ± 8.55 µM.
For O=c1c(O)c(-c2cccc(I)c2)oc2cc(O)cc(O)c12 [5c, 3,5,7-Trihydroxy-2-(3-iodophenyl)-4H-chromen-4-one], the EC50 [1, 8] was 10.5 ± 0.72 µM, the EC50 [1, 9] was 9 ± 1.06 µM and the viability at 72 h, 50 μM [2] was 46.8 ± 2.48%. It also gave an EC50 [3, 10] of 14.5 ± 1.02 µM and an EC50 [3, 11] of 10.1 ± 0.84 µM.
In the case of O=C(c1ccccc1)c1cccc(-c2oc3cc(O)cc(O)c3c(=O)c2O)c1 [5a, 2-(3-Benzoylphenyl)-3,5,7-trihydroxy-4H-chromen-4-one], the EC50 [1, 8] is reported as 9.31 ± 0.58 µM, the EC50 [1, 9] is reported as 8.55 ± 2.06 µM and the viability at 72 h, 50 μM [2] is reported as 34.8 ± 0.2%. It also gave an EC50 [3, 10] of 14.8 ± 0.71 µM and an EC50 [3, 11] of 5.62 ± 5.5 µM.
For O=C(c1ccccc1)c1ccc(-c2oc3cc(O)cc(O)c3c(=O)c2O)cc1 [5b, 2-(4-Benzoylphenyl)-3,5,7-trihydroxy-4H-chromen-4-one], the EC50 [1, 8] was 9.97 ± 0.36 µM, the EC100 ([1]; Homo sapiens, PC-3, 72 h) was 22.3 ± 0.91 µM and the EC50 [1, 12] was 12.3 ± 0.99 µM. The viability at 72 h, 50 μM [2] was 32.3 ± 2.92%, the EC50 [3, 10] was 16.6 ± 0.7 µM and the EC100 ([3]; Homo sapiens, DU-145, 72 h) was 41 ± 2.18 µM. It also gave an EC50 [3, 11] of 24.4 ± 1.1 µM.
In the case of O=c1c(-c2ccc(O)cc2)coc2cc(O)cc(O)c12 [genistein], the “MTT reduced more than the control” value [7] is listed as 60%.
O=c1c(O)c(-c2ccc(I)cc2)oc2cc(O)cc(O)c12 [5d, 3,5,7-Trihydroxy-2-(4-iodophenyl)-4H-chromen-4-one] gave an EC50 [1, 8] of 4.13 ± 0.16 µM, an EC50 [1, 9] of 6.21 ± 0.59 µM and a viability at 72 h, 50 μM [2] of 34.8 ± 0.99%. For the same molecule, the EC50 [3, 10] was 7.51 ± 0.27 µM and the EC50 [3, 11] was 2.33 ± 2.05 µM.
With O=c1c(O)c(-c2ccc(O)cc2)oc2cc(O)cc(O)c12 [Kaempferol, reference compound] the EC50 [1, 8] was 33.3 ± 2.96 µM, the EC100 ([1]; Homo sapiens, PC-3, 72 h) was 57.6 ± 6.4 µM and the EC50 [1, 12] was 24.3 ± 4.63 µM. The viability at 72 h, 50 μM [2] was 73.8 ± 1.38%, the EC50 [3, 10] was 38.4 ± 1.94 µM and the EC100 ([3]; Homo sapiens, DU-145, 72 h) was 74.4 ± 0.83 µM. The EC50 [3, 13] was 36 ± 2.02 µM.
For O=c1c(O)c(-c2ccc(-c3ccccc3)cc2)oc2cc(O)cc(O)c12 [8d, 2-[(1,1′-Biphenyl)-4-yl]-3,5,7-trihydroxy-4H-chromen-4-one], the EC50 [1, 8] was 5.4 ± 0.63 µM, the EC50 [1, 9] was 3.35 ± 0.93 µM and the viability at 72 h, 50 μM [2] was 34.4 ± 3.67%. The EC50 [3, 10] was 5.57 ± 0.6 µM and the EC50 [3, 11] was 6.86 ± 0.18 µM.
